Experimental data published in paper PMC5026420 (Science Advances, 2016).
Substitutions are numbered along the chain they refer to. Read-outs that look alike come from different tables or passages of the source.

How the values were obtained:
CckA_CA = target: T1, CckA_CA (Caulobacter vibrioides, UniProt Q9X688); experiment: ITC ligand binding to CckA_CA; parameters: species or system Caulobacter crescentus
T1 sequence (Q9X688 379-545): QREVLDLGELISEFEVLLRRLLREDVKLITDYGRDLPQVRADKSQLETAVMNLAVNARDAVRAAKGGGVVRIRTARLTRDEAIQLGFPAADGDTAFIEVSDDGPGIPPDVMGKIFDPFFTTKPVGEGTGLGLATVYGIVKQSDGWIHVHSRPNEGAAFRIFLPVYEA
Summary of the method: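 Protein was expressed in E. coli Rosetta (DE3), induced with 0.1 mM IPTG at 22°C, and purified by Ni-NTA then gel filtration (30 mM Tris-HCl pH 7.5, 100 mM NaCl, 5 mM MgCl2). Isothermal titration calorimetry was run at 25 or 12°C, stirring 300 rpm, 200 s preinjection delay, 250 s recording interval. Data were fitted to a single-site model, refitted with N fixed at 1.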

CckA_ΔTM G515D = target: T2, CckA_ΔTM G515D (Caulobacter vibrioides, UniProt Q9X688, G515D); experiment: CckA phosphorylation assay by autoradiography, G515D; format: biochemical, Caulobacter crescentus; details: 15 min of ATP incubation, 75 μM c-di-GMP
T2 sequence (Q9X688 72-691 G515D): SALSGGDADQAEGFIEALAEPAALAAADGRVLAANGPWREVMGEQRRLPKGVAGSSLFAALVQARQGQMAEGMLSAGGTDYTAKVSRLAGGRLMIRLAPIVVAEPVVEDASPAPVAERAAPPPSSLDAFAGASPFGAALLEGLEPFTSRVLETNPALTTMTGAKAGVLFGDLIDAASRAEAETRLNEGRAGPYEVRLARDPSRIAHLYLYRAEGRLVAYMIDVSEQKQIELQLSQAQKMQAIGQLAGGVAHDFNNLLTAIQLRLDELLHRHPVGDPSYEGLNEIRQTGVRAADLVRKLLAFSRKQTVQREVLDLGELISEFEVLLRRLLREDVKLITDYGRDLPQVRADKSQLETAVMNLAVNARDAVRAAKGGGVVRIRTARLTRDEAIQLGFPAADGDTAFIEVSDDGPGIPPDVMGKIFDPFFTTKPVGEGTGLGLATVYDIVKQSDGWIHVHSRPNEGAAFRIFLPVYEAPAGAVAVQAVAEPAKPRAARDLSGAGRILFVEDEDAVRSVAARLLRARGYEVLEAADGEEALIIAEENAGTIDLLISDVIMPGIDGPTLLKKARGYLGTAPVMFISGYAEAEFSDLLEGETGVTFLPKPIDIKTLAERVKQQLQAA
Summary of the method: (§1)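 MBP-tagged CckA_ΔTM (residues S72–A691) or its point mutants are incubated at room temperature with 500 μM ATP plus 5 μCi γ32P-ATP. Further nucleotides are added at set times. Where applicable, ATP is converted to ADP with 1.5 U hexokinase and 5 mM D-glucose. Reactions are stopped in SDS sample buffer and run on 10% SDS gels. Wet gels are exposed to a phosphor screen (0.5–3 h) and scanned.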

CckA_ΔTM F539A = details: cited from earlier work
CckA_ΔTM Y514D = details: cited from earlier work
CckA_ΔTM W523A = details: cited from earlier work
CckA_ΔTM G318A = target: T3, CckA_ΔTM G318A (Caulobacter vibrioides, UniProt Q9X688, G318A); experiment: CckA phosphorylation assay by autoradiography, G318A; format: biochemical, Caulobacter crescentus; details: 15 min of ATP incubation, 75 μM c-di-GMP
T3 sequence (Q9X688 72-691 G318A): T2 sequence (Q9X688 72-691 G515D) with G247A, D444G
Summary of the method: as §1

CckA_ΔTM [1] = target: T4, CckA_ΔTM (Caulobacter vibrioides, UniProt Q9X688); experiment: CckA phosphorylation assay by autoradiography; format: biochemical, Caulobacter crescentus; details: for net CckA_ΔTM~P after addition of effector: ADP or c-di-GMP added after 30 min of incubation with 500 μM ATP
T4 sequence (Q9X688 72-691): T2 sequence (Q9X688 72-691 G515D) with D444G
Summary of the method: as §1

CckA_ΔTM [2] = target: T4, CckA_ΔTM; experiment: Global fit of kinetic model to CckA_ΔTM phosphorylation progress curves; format: biochemical, Caulobacter crescentus; details: simulations; rate with which the data can be fit
Summary of the method: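 Progress curves of net CckA_ΔTM~P come from radiolabelled ATP reactions, with ADP or c-di-GMP added to aliquots after 30 min. The curves were globally fitted to a kinetic model using standard first- and second-order reaction kinetics, set up as a system of coupled ordinary differential equations. Rate parameters such as kr are taken from that global fit.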

SMILES	Kd (CckA_CA; read-out: Kd, c-di-GMP binding, Fig. 3C (in the presence of 5 mM ADP or AMPPNP))	response of net phosphorylation to c-di-GMP (in vitro phenotype) (CckA_ΔTM G515D)	c-di-GMP binding in UV-cross-linking experiments (CckA_ΔTM F539A)	c-di-GMP binding in UV-cross-linking experiments (CckA_ΔTM Y514D)	c-di-GMP binding in UV-cross-linking experiments (CckA_ΔTM W523A)	response of net phosphorylation to c-di-GMP (CckA_ΔTM G318A)	net CckA phosphorylation with effector present throughout (CckA_ΔTM [1]; 15 min of ATP incubation, 75 μM c-di-GMP)	net CckA_ΔTM~P after addition of effector (CckA_ΔTM [1])	rate of debinding (kr) (CckA_ΔTM [2])	Kd (CckA_CA; read-out: Kd, AMPPNP binding, - c-di-GMP, 12°C)
Nc1nc2c(ncn2[C@@H]2O[C@@H]3COP(=O)(O)O[C@H]4[C@@H](O)[C@H](n5cnc6c(=O)[nH]c(N)nc65)O[C@@H]4COP(=O)(O)O[C@H]3[C@H]2O)c(=O)[nH]1 [c-di-GMP, cyclic di–guanosine monophosphate]	~20 µM	identical to that of G318A	lack of c-di-GMP binding	lack of c-di-GMP binding	lack of c-di-GMP binding	virtually no response	effectively blocked	efficiently and rapidly dephosphorylated		
Nc1ncnc2c1ncn2[C@@H]1O[C@H](COP(=O)(O)OP(=O)(O)O)[C@@H](O)[C@H]1O [ADP, adenosine diphosphate]								dose-dependent boost in dephosphorylation	10^−2 to 10^−3 s^−1	
Nc1ncnc2c1ncn2[C@@H]1O[C@H](COP(=O)(O)OP(=O)(O)NP(=O)(O)O)[C@@H](O)[C@H]1O [AMPPNP]										~10 µM
